From article PMC8419008 (Structure (London, England : 1993), 2021)
Residue numbers refer to the chain shown, from its start. Entries after “also recorded” stand apart in the source; their conditions may differ.

Tests used:
[1] = molecular target: T1, PHA7-D175K (PLEKHA7 PH domain mutant) (Homo sapiens, UniProt Q6IQ23, D175K); experiment: ITC titration of mutant PHA7-D175K with soluble IP headgroups or PIP nanodiscs; assay type: binding; conditions: soluble IP headgroups; for Kd: read-out: ITC Kd, PHA7-D175K, 23°C, single-site binding model, average of triplicate; for greater affinity of PHA7-D175K compared to wild-type: ITC
T1 sequence (Q6IQ23 164-285 D175K): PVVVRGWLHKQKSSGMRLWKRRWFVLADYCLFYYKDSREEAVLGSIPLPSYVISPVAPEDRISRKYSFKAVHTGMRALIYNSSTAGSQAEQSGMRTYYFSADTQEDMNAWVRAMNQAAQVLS
Method in brief: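 ITC run at 23°C in 15 mM Tris pH 7.6, 70 mM NaCl, 0.5 mM TCEP. Cell held 50 μM protein; syringe held 0.5 mM soluble IP headgroup. Protein concentration was set by A280. Integrated heats were fitted to a single-site binding model to obtain dissociation constants.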

[2] = molecular target: T2, PLEKHA7 PH domain (PHA7, wild-type) (Homo sapiens, UniProt Q6IQ23); experiment: ITC titration of wild-type PHA7 with soluble IP headgroups or PIP nanodiscs; conditions: read-out: ITC Kd, PHA7; soluble IP headgroups; 23°C; single-site binding model; average of triplicate
T2 sequence (Q6IQ23 164-285): T1 sequence (Q6IQ23 164-285 D175K) with K12D

[3] = molecular target: T3, PHA7 (PLEKHA7 PH domain, wild-type) (Homo sapiens, UniProt Q6IQ23); experiment: 1H/15N HSQC NMR chemical shift perturbation of 15N-labeled PHA7; assay type: binding; conditions: 15°C; for NMR spectral change of PHA7 on incubation with nanodiscs: 1.5 molar equivalents of nanodiscs, 100% diC16-PC or 10% molar diC16-PIP; for NMR spectral perturbation / binding of PHA7: soluble or short-chain ligand, 1.5 molar equivalents
T3 sequence (Q6IQ23 164-285): T1 sequence (Q6IQ23 164-285 D175K) with K12D
Method in brief: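 Human PLEKHA7 PH domain expressed as a GST fusion in E. coli BL21 in M9 with (15NH4)2SO4, then cleaved with HRV 3C, purified by cation exchange and gel filtration. Added directly to preformed MSP1D1Δh5 nanodiscs (100% diC16-PC, or 9/1 diC16-PC with diC16-PI(3,4,5)P3, -PI(4,5)P2 or -PI(3,4)P2). Read-out: 1H/15N chemical shift perturbations.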

[4] = molecular target: T4, PHA7 (PLEKHA7 PH domain) (Homo sapiens, UniProt Q6IQ23); experiment: Liposome co-sedimentation assay; assay type: binding; conditions: pure diC16-PC liposomes or liposomes containing 10% molar diC16-PIP; SDS-PAGE
T4 sequence (Q6IQ23 164-285): T1 sequence (Q6IQ23 164-285 D175K) with K12D
Method in brief: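 Small unilamellar vesicles made by bath sonication until translucent, from 100% diC16-PC or 9/1 diC16-PC/diC16-PI(4,5)P2 at 3 mg/mL. 200 uL vesicles mixed with 20 uM PH domain solution, 2 h at room temperature. Airfuge spin at 91,000 rpm for 20 h; supernatant and pellet analysed by SDS-PAGE.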

O=P(O)(O)O[C@@H]1[C@H](O)[C@H](O)[C@@H](OP(=O)(O)O)[C@H](OP(=O)(O)O)[C@H]1O [IP(4,5)P2, inositol (1,4,5) triphosphate]
Kd [1]: 10.7 ± 0.2 µM | greater affinity of PHA7-D175K compared to wild-type [1]: three-fold | Kd [2]: 30.5 ± 0.6 µM

CCCCCCCCCCCCCCCC(=O)OC[C@H](COP(=O)([O-])OCC[N+](C)(C)C)OC(=O)CCCCCCCCCCCCCCC [diC16-PC, dipalmitoyl-phosphatidyl-choline]
NMR spectral change of PHA7 on incubation with nanodiscs [3]: no detectable NMR spectral changes | co-sedimentation of PHA7 with liposomes [4]: does not sediment

CCCCCCCC(=O)OC[C@H](COP(=O)(O)OC1[C@H](O)[C@H](O)C(O)[C@H](O)[C@H]1O)OC(=O)CCCCCCC (stereo partly drawn) [diC8-PI]
NMR spectral perturbation / binding of PHA7 [3]: no perturbations; also recorded: does not bind

phosphatidyl inositol (3,4,5) triphosphate [PI(3,4,5)P3]
NMR spectral change of PHA7 on incubation with nanodiscs [3]: effectively obliterated | co-sedimentation of PHA7 with liposomes [4]: abundant co-sedimentation

O=P(O)(O)OC1[C@H](O)[C@H](OP(=O)(O)O)C(OP(=O)(O)O)[C@H](OP(=O)(O)O)[C@H]1O (stereo partly drawn) [IP(3,4,5)P3, inositol (1,3,4,5) tetraphosphate]
NMR spectral perturbation / binding of PHA7 [3]: weak binding interaction with fast exchange binding dynamics | Kd [1]: 3.5 ± 0.5 µM | greater affinity of PHA7-D175K compared to wild-type [1]: nine-fold | Kd [2]: 30.1 ± 2.3 µM
